Compounds with a hit are over-represented: about 1.6% of the library has one in this group of screens.
RBBP9 inhibitor – human RBBP9 hydrolase inhibition. inhibition, % at 7.94 µM. recombinant RBBP9, FP-Rh probe fluorescence polarization. actives 0.2% (n = 220,000);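 active means inhibition above the campaign mean of all tested compounds plus 3 SD, cut at about 14% in these data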;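 further: plate controls were DMSO wells with RBBP9 for no effect and wells lacking RBBP9 protein for full effect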
Target sequence (O75884 whole entry, looked up): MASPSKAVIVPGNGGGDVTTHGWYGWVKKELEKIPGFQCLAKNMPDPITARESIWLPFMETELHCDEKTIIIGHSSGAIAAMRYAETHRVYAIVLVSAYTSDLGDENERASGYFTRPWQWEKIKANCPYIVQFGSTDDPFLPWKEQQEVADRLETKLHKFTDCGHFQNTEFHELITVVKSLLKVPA
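Material: RBBP9 protein. Amount: RBBP9 at 2.5 µM in dispensed solution, before mixing. Schedule: 30 min then 45 min, 25 °C. Medium: Tris buffer pH 8.0, NaCl, Pluronic. Measured by: fluorescence polarization. Measure: percent inhibition from mP, scaled between DMSO and no-protein wells. Replication: one well per compound.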
eIF4H FP inh – inhibitors of RNA binding by human eIF4H. actives 0.94% (n = 290,000). Q15056. AID 2012. inhibition, % at 35 µM. eIF4H fluorescence polarization binding assay;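 further: calls also rest on retests at 20 µM and on dose response follow-up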
PABP polyA inh – PABP-poly(A) binding inhibition; P11940; PABP-poly(A) RNA binding, fluorescence polarization; calls only at 35 µM; actives 1% (n = 290,000); AID 2014;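 further: calls also rest on retests at 20 µM and on dose response follow-up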
MLLE-PAM2 inh – blocks PAM2 peptide binding to the PABP1 MLLE domain. P11940. GST-MLLE / FITC-PAM2 fluorescence polarization. inhibition, % at 20 µM. actives 0.36% (n = 360,000). AID 588489; in the data active means inhibition above about 35%, passing the limit was not always enough;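 further: plate controls were DMSO wells with GST-MLLE for no effect and wells lacking GST-MLLE protein for full effect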
TCR-CD3 inh – blocks the human TCR-CD3 interaction | TAMRA-labeled TCR probe fluorescence, biochemical | inhibition, % at 9.4 µM | actives 0.37% (n = 360,000); in the data active means inhibition above about 19%;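 further: recombinant mutant TCR 2C K166C tagged with TAMRA read by polarization; 0% = receptor in buffer alone and 100% = receptor with positive control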
* = called active by the depositor; i = inactive; ? = inconclusive; · = not tested or not shown; + = active, no number. Unless noted, how the calls were made is not given here.

SMILES	RBBP9 inhibitor	eIF4H FP inh	PABP polyA inh	MLLE-PAM2 inh	TCR-CD3 inh
O=C(Nc1ccc(N2CCOCC2)c(S(=O)(=O)Nc2ccc(Cl)cc2)c1)c1ccc(=O)[nH]n1	·	·	·	-24	5
COC(=O)[C@]12C[C@H](CC(=O)NCc3cccc4ccccc34)C(=O)N(CCC3=CCCCC3)C1=C[C@H](COCc1ccccc1)O[C@@H]2C	·	·	·	·	-6
CCC(C)n1c(-c2ccco2)nc2nc3ccccc3nc21 (stereo not given)	2	?	+	·	·
COc1ccc(-c2onc3ccc(Cl)cc23)cc1	-6	51*	+	24	0
Cc1ccccc1NC(=O)CSc1[nH]c(=O)cc(C)c1C#N	-4	22*	+	-43	-6
Cc1ccc(S(=O)(=O)C(C#N)c2nc3ccccc3nc2N2CCN(C)CC2)cc1C (stereo not given)	7	122*	+	23	4
Cc1ccccc1CN1CCN(C(=O)[C@H]2O[C@@H](n3cnc(C(N)=O)n3)[C@H](O)[C@@H]2O)CC1	·	·	·	·	4
CCN(CC)C(=O)c1ncn2c1C(=O)N[C@@H](C)C2	·	·	·	·	-9
CCNc1cc2oc(=O)c(CN3CCOCC3)c(C)c2cc1C	7	?	?	48*	-1
O=C(CCCC(=O)Nc1cccc(Br)c1)N/N=C/c1cc([N+](=O)[O-])ccc1O	·	3	i	-4	9
NNc1nnc2c3cc(F)ccc3n(CCc3ccccc3)c2n1	·	-3	i	-6	7
Cc1cccc(S(=O)(=O)C(C#N)c2nc3ccccc3nc2N2CCCC2)c1 (stereo not given)	0	122*	+	-12	-2
O=C(Nc1ccc(Cl)cc1)OC[C@@H]1CSCCS(=O)(=O)N1	·	·	·	·	-5
O=C(O)c1cccc(N/N=C/c2ccc(OC(F)(F)F)cc2)c1	·	-2	i	16	-13
CN(C)c1cccc(C(=O)OCc2cc(=O)oc3cc(O)ccc23)c1	0	88*	+	1	0
Cc1sc2ncnc(SCC(=O)NC(=O)NCc3ccco3)c2c1C	-7	82*	+	12	1
O=C(Nc1cc(-c2ccccc2)[nH]n1)c1ccccc1F	7	38	i	1	3
N#C/C(=C\c1ccc(OCc2ccc(Br)cc2)cc1)C(=O)Nc1cccc(C(=O)O)c1	·	4	i	9	1
C#CCN1CC(COc2ccccc2)Oc2cccc(Oc3ccc(SC)c(C)c3)c2S1(=O)=O (stereo not given)	·	·	·	·	0
COC(=O)[C@]12C[C@H](CC(=O)N3CCN(C(=O)C4CC4)CC3)C(=O)N(Cc3ccccc3)C1=C[C@H](C(C)C)O[C@@H]2C1CC1	·	·	·	·	9
CCN1CCc2c(sc3c2c(NCc2ccco2)nc2nnnn23)C1	-1	57*	+	-17	6
CCCCc1nnn2c1C1c3cc(-c4cccnc4)ccc3CCN1C(=O)C2 (stereo not given)	·	·	·	·	-4
O=C1/C(=C/c2ccc(O)cc2)SC(=S)N1CC1CCCO1 (stereo not given)	-31	96	+	-128	-35
Cc1cnc(CN2CCc3c([nH]c4ccccc34)C2CC(C)C)[nH]1 (stereo not given)	-6	20	+	-38	-6
O=C(NCCNC(=O)c1ccccc1O)c1ccccc1O	·	-2	i	8	14
SMILES	RBBP9 inhibitor	eIF4H FP inh	PABP polyA inh	MLLE-PAM2 inh	TCR-CD3 inh
COc1ccc(C(=O)NCC2CCN(C(=O)C(=O)c3cccs3)CC2)c(OC)c1	·	·	·	·	-8
Cc1ccc(NC(=S)c2ccc3ccccc3n2)c(C)c1	·	-3	i	36*	6
Cc1c(OC(C)C(=O)NC(Cc2c[nH]c3ccc(O)cc23)C(=O)O)ccc2c1oc(=O)c1ccccc12 (stereo not given)	·	81*	+	7	5
CC(=O)C1=C(C)NC(=S)NC1c1ccc(F)cc1 (stereo not given)	·	·	·	·	7
CC(=O)CC(=O)O[C@@H]1C=C[C@H](NC(=O)OC(C)(C)C)C1	·	·	·	·	1
COCCNC(C(=O)Nc1cc(Cl)cc(Cl)c1)c1ccccc1 (stereo not given)	1	-4	i	20	2
CN(C)Cc1cc(O)c(CN(C)C)cc1O	7	80	i	79*	2
CC1=C(C(=O)Nc2ccccc2)C(c2ccc(C)o2)n2c(s/c(=C\c3ccco3)c2=O)=N1 (stereo not given)	-15	84*	+	-76	-2
O=C(Nc1ccc(-n2cnnn2)cc1)C(c1ccccc1)c1ccccc1	-11	-10	+	1	0
Cc1oc(/N=C/c2ccc(Cl)cc2)c(C#N)c1C	-6	53*	+	-2	-7
CC(=O)C1=C(C)N(Cc2ccc(Cl)cc2)C(=S)NC1c1cccc(Br)c1 (stereo not given)	·	·	·	·	-4
O=C(c1ccccc1C(=O)N1CCN(c2ccccc2)CC1)N1CCN(c2ccccc2)CC1	-5	127*	+	86	6
O=c1cc(O)c(-c2ccc(Cl)c(Cl)c2)c(Cl)[nH]1	-3	82*	+	-5	-5
O=C(O)CCCC(=O)Nc1ccc(N2CCCC2)cc1	-6	69*	i	13	-1
COCCNC(=S)N(CCO)Cc1cc2cc3c(cc2[nH]c1=O)OCCO3	·	6	i	39*	3
CN1CCCCC(NC(=O)c2ccc3ccccc3c2)C1=O (stereo not given)	·	·	·	·	-1
CN(C(=O)CN1C(=O)c2cccc(N)c2C1=O)C1CCCCC1	·	·	·	40*	-6
COc1nccnc1NS(=O)(=O)c1ccc(NC(=S)NC(=O)c2ccc(F)cc2)cc1	-5	-4	i	49*	-1
O=C(Oc1ccc(C(=S)N2CCCCC2)cc1)c1ccccc1	2	6	i	15	2
CN(C)Cc1c(O)c(Cl)cc2c3c(c(=O)oc12)CCCC3	-1	64*	+	10	6
O=S(=O)(O)c1ccc(O)c2cc(Nc3ccccc3)ccc12	·	·	·	45*	44*
CCCC1c2ccc(C)n2CCN1C(=O)Nc1ccccc1Cl (stereo not given)	-11	?	i	28	1
O=C(Nc1ccc(N2CCOCC2)c(S(=O)(=O)Nc2ccc(Cl)cc2)c1)c1cnccn1	-6	-4	i	40*	-8
O=C(COC(=O)c1cccc(NS(=O)(=O)c2ccc(F)c(F)c2)c1)NC(=O)NC1CCCC1	2	85	+	-4	7
Cc1ccccc1-n1c(O)cc(=O)[nH]c1=S	-1	53*	i	19	-17
SMILES	RBBP9 inhibitor	eIF4H FP inh	PABP polyA inh	MLLE-PAM2 inh	TCR-CD3 inh
CCOc1ccc2[nH]c(=O)c(C(c3nnnn3Cc3ccco3)N3CCC(C)CC3)cc2c1 (stereo not given)	3	50*	+	-31	5
NC(=O)c1cccc2c1-c1ccccc1/C2=N/NC(N)=S	·	-12	i	39*	3
CCN1CCN(Cc2ccc(NC(=O)c3ccc(C)c(NC(=O)c4nccn4C)c3)cc2C(F)(F)F)CC1	·	-6	i	-12	-4
COc1ccc(/C=N/Nc2cc(N3CCCC3)nc(N3CCCC3)n2)cc1	-7	23	i	54*	3
O=[N+]([O-])c1ccc(O)c(/C=N/n2c(CO)nc3ccccc32)c1	1	5	i	-3	-5
Cc1ccc2nc(-c3ccc(F)cc3)c(Cc3ccsc3)n2c1	·	·	·	·	0
COc1ccccc1N1C(=O)N(C(C)=O)C2C1Nc1ccccc1N2C (stereo not given)	-5	78*	+	-37	2

Source: PubChem BioAssay
